The list is not random: actives were taken first. Their share in the collection is about 2.3%.
SIAE primary: blocks human sialic acid acetylesterase; Q9HAT2; SIAE FP-Rh probe binding, fluorescence polarization; inhibition, % at 9.66 µM; 370,000 tested, 0.69% active;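 active = inhibition above a cutoff: mean of compounds within the control limits plus 3 SD of those, cut at about 17% in these data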
Target sequence (Q9HAT2 whole entry, looked up): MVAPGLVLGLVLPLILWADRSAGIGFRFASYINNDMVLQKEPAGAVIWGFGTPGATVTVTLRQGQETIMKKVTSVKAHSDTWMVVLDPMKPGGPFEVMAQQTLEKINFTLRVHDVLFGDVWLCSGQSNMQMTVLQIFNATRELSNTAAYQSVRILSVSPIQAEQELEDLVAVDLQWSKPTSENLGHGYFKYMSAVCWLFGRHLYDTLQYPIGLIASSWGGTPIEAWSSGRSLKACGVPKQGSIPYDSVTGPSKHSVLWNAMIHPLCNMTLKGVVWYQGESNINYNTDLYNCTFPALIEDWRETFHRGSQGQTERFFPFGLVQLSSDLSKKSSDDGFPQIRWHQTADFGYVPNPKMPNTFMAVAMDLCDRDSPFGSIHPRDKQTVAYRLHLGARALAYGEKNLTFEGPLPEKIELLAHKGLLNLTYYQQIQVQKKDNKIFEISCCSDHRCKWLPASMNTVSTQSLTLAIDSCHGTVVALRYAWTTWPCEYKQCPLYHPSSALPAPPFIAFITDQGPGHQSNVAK
ABHD4 inh: inhibits mouse alpha/beta hydrolase domain 4; AID 720543; purified mABHD4, FP-Rh probe fluorescence polarization; Q8VD66; inhibition, % at 8.92 µM; 370,000 tested, 0.54% active;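 active = inhibition exceeding the mean over every tested compound plus 3 SD, cut at about 30% in these data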
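system = mouse ABHD4 enzyme, wild type | medium = HEPES pH 7.0, NaCl, Pluronic buffer | also added = FP-Rh probe | incubation = Enzyme–compound pre-incubation 45 min, then probe 60 min, both 25 °C | technique = fluorescence polarization, excitation 525 nm, emission 598 nm, BODIPY TMR filters | controls = S159A mutant high control, sample median low control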
pPAFAH inh: pPAFAH (human) enzyme inhibition | Q13093 | recombinant pPAFAH, FP-rhodamine probe fluorescence polarization | inhibition, % at 3.39 µM | 330,000 tested, 1.5% active | AID 463082;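 active = inhibition above the mean inhibition across the screen plus 3 SD, cut at about 25% in these data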;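 also: inhibitors block binding of the rhodamine activity-based probe so polarization drops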
HTRA1 inhibitor: inhibitors of human serine peptidase HTRA1; Q92743; inhibition, % at 5.96 µM; recombinant HTRA1, FP-rhodamine activity-based probe, fluorescence polarization; AID 504803; 340,000 tested, 0.5% active; in the data active = inhibition above about 36%
TCR CD3 inh: human TCR-CD3 binding inhibition; 360,000 tested, 0.37% active; TAMRA-labeled TCR probe fluorescence, biochemical; inhibition, % at 9.4 µM; in the data active = inhibition above about 19%;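 also: recombinant mutant TCR 2C K166C tagged with TAMRA read by polarization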
Hits are given with their value; - = inactive; . = no result shown.

SMILES	SIAE primary	ABHD4 inh	pPAFAH inh	HTRA1 inhibitor	TCR CD3 inh
CC(C)(C)C(=O)c1cn(CC(=O)O)c2ccccc12	-	-	-	-	-
O=C(NCC(c1ccco1)N1CCCC1)c1ccc(S(=O)(=O)Nc2ccc(F)cc2)cc1 (stereo not drawn)	-	-	29	-	-
CCOc1ccc(Br)cc1S(=O)(=O)Nc1ccc(C(=O)Nc2ccc(C)cc2)cc1	-	-	-	-	-
CCCCCCCCN1C(=O)[C@H](CC(=O)NCCC(C)C)C[C@@]2(C(=O)OCC)CCC=C12	-	-	.	.	-
COC(=O)c1cnn(-c2ccc(Cl)cc2)c1/C=N/NC(=S)Nc1ccccc1	-	-	.	.	.
O=C(O)c1cc(N/N=C/c2c(O)ccc3ccccc23)ccc1Cl	-	-	-	-	-
Cc1cccc(NS(=O)(=O)c2cccc(C(=O)NCC(c3ccco3)N3CCCCC3)c2)c1 (stereo not drawn)	-	-	33	-	-
CCCC1CCC2(CC1)CCC2OC(=S)Nc1ccc(Cl)cc1 (stereo not drawn)	-	-	.	.	.
CSc1ccc(C=NNC(=O)c2cc(-c3ccc(Cl)cc3)n[nH]2)cc1	-	-	.	.	.
CCOC(=O)NC1(Nc2cccc(Cl)c2)Oc2ccccc2O1	-	32.4	32.7	-	-
CCc1ccc(NC(=O)COC(=O)CC2CCCC2)cc1	-	-	26	-	-
CCN(CC)c1ccc2cc(C(C)=O)c(=O)oc2c1	-	-	-	-	-
O=C(CSc1nnc(-c2cccs2)n1-c1ccccc1)N1CCCC1	-	-	-	-	-
O=C1C(Cl)=C(NS(=O)(=O)c2ccc([N+](=O)[O-])cc2)C(=O)c2ccccc21	-	30.4	-	-	-
CC(=O)c1ccc(NS(=O)(=O)c2ccc(C)cc2)cc1	-	-	-	-	-
COCCNC(=O)CCc1ccc(S(=O)(=O)Nc2ccc(C)cc2)cc1	-	-	25	-	-
O=C(COC(=O)c1c[nH]c2ccccc12)Nc1cccc(F)c1	-	-	25	-	-
CCOC(=O)C1CCN(c2cc3c(cc2NC(=O)c2ccccc2OCC)n(C)c(=O)n3C)CC1	-	-	31	-	-
COc1ccc(NS(=O)(=O)c2cccc(C(=O)N3CCCC(C)C3)c2)cc1 (stereo not drawn)	-	-	25	-	-
COC(=O)CCC(=O)Nc1ccc(Cl)c(Cl)c1	-	-	-	-	-
CC1CCCCC12NC(=O)N(CC(=O)N(C)Cc1nc3ccccc3c(=O)[nH]1)C2=O (stereo not drawn)	-	-	-	-	-
COc1ccc(NS(=O)(=O)c2ccc(NC(=O)C3CCCO3)cc2)cc1 (stereo not drawn)	-	-	26	-	-
COc1cc(NC(=O)CSc2ncnc3sc4c(c23)CCCC4)c(C(=O)O)cc1OC	-	-	25.8	-	-
CCOc1ccc(OCCC(=O)OCC(=O)NC2CCCCC2)cc1	-	-	31	-	-
CCSC(=Nc1ccccc1)C1=C(O)COC1=O	19	-	-	-	-
SMILES	SIAE primary	ABHD4 inh	pPAFAH inh	HTRA1 inhibitor	TCR CD3 inh
O=c1cc(-c2ccccc2)oc2cc(O)ccc12	-	-	.	-	-
C/C(=N\NC(=O)c1c[nH]c2ccccc12)c1ccc(C)o1	-	-	-	-	-
CC1=CC(=O)c2c(O)ccc(O)c2C1=O	.	.	69.5	.	.
CC[C@@]1(c2ccc(C)cc2)C(=O)N(C(=O)OC)N1C(=O)OC	-	-	.	.	.
COc1ccc(CN(CCN2CCOCC2)C(=O)c2cc(F)cc(F)c2)cc1OC	-	-	.	.	.
CCCC(=O)NC(c1ccco1)c1c(O)ccc2ccccc12 (stereo not drawn)	-	-	-	-	-
Oc1ccc(N=C/C=C/c2cccc(Br)c2)cc1-c1nc2ccccc2s1	.	.	37	44	.
CC1(OC(=O)CCc2ccccc2)C(=O)C=C2C=C(c3ccsc3)OC=C2C1=O (stereo not drawn)	.	.	55	.	.
CCS(=O)(=O)NCc1ccc2c(c1)cc(C)n2C	-	-	-	-	-
COc1ccc(-c2nn(-c3ccccc3)cc2/C=N/O)cc1OC	-	-	-	-	-
CCC(=O)N[C@H]1C[C@@H]2O[C@@H](CO)CC[C@@H]2O[C@@H]1CCc1ccc(-c2cccc(OC)c2)cc1	-	-	.	.	.
COc1cccc(C(O)c2ncc(-c3ccccc3Cl)[nH]2)c1 (stereo not drawn)	-	-	.	.	-
CC(Cl)C(=O)N1CCC(C(=O)NC2CCCc3ccccc32)CC1 (stereo not drawn)	-	-	.	.	.
Nc1ccc(N2CCCCCC2)cc1	.	.	29	.	.
COc1ccc(OC)c(CCNC(=O)Cc2ccc(NC(=O)C3=C(C)OCCS3)cc2)c1	-	-	.	-	-
Nc1nc(SCC(=O)Nc2ccc(C(F)(F)F)cc2)[nH]c(=O)c1NC(=O)c1ccc(F)c(F)c1	-	-	-	-	-
CCCC(=O)Oc1ccc(N(C(=O)CCC)S(=O)(=O)c2cccs2)cc1	-	-	30	-	-
S=c1[nH]nc(-c2ccccc2)n1/N=C/C=C/c1ccco1	-	-	31	-	-
O=c1oc2ccc(Cl)cc2nc1/C=C(\O)c1cccs1	-	32.0	-	-	-
COC(=O)[C@]12C[C@H](CC(=O)NCc3cccs3)C(=O)N(CCC3=CCCCC3)C1=C[C@H](C(C)(C)C)O[C@@H]2C	-	-	.	.	-
O=C(CCCN1C(=O)/C(=C\c2cccs2)SC1=S)Nc1ccc(O)cc1C(=O)O	-	-	25	-	-
COc1ccccc1NS(=O)(=O)c1ccc(O)c(C(=O)OCC(=O)N2CCc3ccccc32)c1	-	-	-	-	-
O=C(C1CCCN1S(=O)(=O)c1ccc([N+](=O)[O-])cc1)N1CCN(c2ccccc2)CC1 (stereo not drawn)	-	-	.	.	.
COCC(C)N=C1NN=C(c2cc(C)n(Cc3ccccc3Cl)c2C)CS1 (stereo not drawn)	-	-	26.4	-	-
O=C(COC(=O)c1c[nH]c2ccccc12)Nc1ccc(F)cc1	-	-	30	-	-
SMILES	SIAE primary	ABHD4 inh	pPAFAH inh	HTRA1 inhibitor	TCR CD3 inh
Cc1ccc(NC(=O)CSc2nc(C)cc(=O)[nH]2)c(C)c1	-	-	.	.	.
COc1ccc(C(=O)O)cc1S(=O)(=O)Nc1ccc(Oc2ccccc2)cc1	-	-	27	-	-
O=C(NCCc1ccccc1)OCc1cn(-c2ccccc2Cl)nn1	-	-	.	.	.
CCOc1ccc(NS(=O)(=O)c2ccc(C(=O)N(C)CC(=O)Nc3ccc(C)cc3)cc2)cc1	-	-	33	-	-
Cc1ccc(Oc2ccc(S(=O)(=O)Nc3ccc(C(=O)O)cc3)cc2)cc1	-	-	29	-	-
COc1ccccc1N1CSC2=C(C#N)C(c3ccc(SC)cc3)CC(=O)N2C1 (stereo not drawn)	-	31	-	-	-
O=[N+]([O-])c1ccc(S(=O)(=O)Nc2nc(-c3ccccc3)cs2)cc1	-	-	-	-	-

Compound activity (PubChem)
